Measured values as given in PubChem BioAssay.
Records with an inconclusive call do not appear.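 How the source made its calls, unless noted: active means viability at or below 27.92% in each of two runs, the all-compound median minus 4 SD; inconclusive means no clear call, values can overlap the other calls; inactive means the rest.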

Tests used:
[1] = S. cerevisiae growth inhibition in permissive medium (OD615), pilot counter-assay for S. cerevisiae lifespan shortening project, permissive growth control (AID 705;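 active means growth inhibition above 25% in both replicates, a cutoff set 3 SD above the mean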); settings: OD615, 24 h, at 10 µM, active compounds read high
How it was run: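 Test system: Saccharomyces cerevisiae strain carrying genetically modified DeaD replicative-lifespan system; buffer or medium: SC raffinose/galactose permissive medium; dosing: one dose 10 µM, DMSO 0.25% final; times: 24 h exposure, 30 °C; measured by: OD at 615 nm; read-out basis: growth inhibition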

[2] = S. cerevisiae growth inhibition in restrictive medium, OD615, pilot screen, restrictive growth control, yeast lifespan reduction project (AID 706;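 active means growth inhibition above a set limit, 3 SD over mean compound inhibition, in both replicates, cut at about 43% in these data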;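 further: modified DeaD lifespan yeast strain shifted to restrictive glucose medium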); settings: OD615, 48 h, at 10 µM, active compounds read high
How it was run: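 material = engineered S. cerevisiae DeaD strain | buffer or medium = glucose-based CSMM-D restrictive medium | dosing = one concentration, 10 µM final, 0.25% DMSO | schedule = 4 h pre-growth plus 48 h compound exposure, 30 °C | detection = OD615 absorbance reading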

[3] = doxorubicin toxicity protection in MRP-1 cells – H69AR cells, CellTiter-Glo, duplicate, MRP-1 activator project, pilot screen (AID 807;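 active means viability increase at or above a cutoff of the median across tested compounds plus 3 SD, cut at about 8.5% in these data, passing the limit was not always enough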;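 further: compound pretreatment 18-22 h then 72 h combined with doxorubicin; 0% = doxorubicin alone and 100% = vehicle without doxorubicin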); settings: H69AR viability with doxorubicin, CellTiter-Glo luminescence; at 10 µM; active compounds read high
[4] = viability of HCT116 without oncogenic beta-catenin – human colon tumor cells, pilot screen (AID 823;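 active means cell viability at or below a set limit in both duplicate runs, the limit being the all-compound median minus 4 SD, cut at about 23% in these data, passing the limit was not always enough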;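 further: 0% = wells killed by 20 µM Hyamine and 100% = untreated DMSO cell wells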); settings: HCT116 beta-catenin knockout viability, CellTiter-Glo, 60 h; at 10 µM; active compounds read low
[5] = viability of PTEN-null HCT116 cells – cell-based, HCT116 clonal line, CellTiter-Glo, pilot screen (AID 824); settings: HCT116 PTEN-deleted viability, 60 h, at 10 µM, active compounds read low;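 further: 0% = 20 µM Hyamine control and 100% = vehicle cell control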
[6] = RAM pathway blockade in budding yeast – dse1pr::URA3 reporter, 5-FOA selection, pilot screen (AID 869;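 active means inhibition over a set limit, the all-compound mean plus 3 SD, in both replicate runs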;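 further: 0% = DMSO wells with no growth and 100% = 10 µM 1-NA-PP1 with full growth; RAM network block rescues cells from 5-FOA so hits raise OD615 growth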); settings: S. cerevisiae dse1pr::URA3 5-FOA growth, OD615, 2 d; at 10 µM; active compounds read high; strain carries analog-sensitive mutant Cbk1 kinase
[7] = RAM signaling pathway blockade in yeast – S. cerevisiae, Pdr1DBD-CYC8 efflux-inhibited sensitized strain, primary screen (AID 1298;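 active means RAM network inhibition above 8.4% in each of two replicates, 3 SD over the compound average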;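 further: 0% = DMSO untreated cells without growth and 100% = 10 µM 1-NA-PP1 full growth; higher means more yeast growth rescued from 5-FOA killing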); settings: S. cerevisiae cbk1-as DSE1-URA3 strain, 5-FOA growth OD615, 2 d; at 50 µM; active compounds read high

CCN(CCCNC(=O)Cn1ncc2c(=O)oc3ccccc3c21)c1cccc(C)c1
inactive: growth inhibition [1] 1.03% | growth inhibition [2] 9.37% | viability increase [3] -2.09% | viability [4] 89.9% | viability [5] 87.5% | inhibition [6] 2.57% | RAM network inhibition [7] 3.72%

Cc1noc(C)c1CSCC(=O)OCC(=O)NC1CCCCC1
inactive: growth inhibition [1] -9% | growth inhibition [2] 2.07% | viability increase [3] 0.39% | viability [4] 97.1% | viability [5] 99.3% | inhibition [6] 0.26% | RAM network inhibition [7] 2.57%

CC1(C)CC(=O)C=C(NCCc2ccc(S(N)(=O)=O)cc2)C1
inactive: growth inhibition [1] -8.44% | growth inhibition [2] -12% | viability increase [3] -0.64% | viability [4] 94.3% | viability [5] 96.2% | inhibition [6] 1.18% | RAM network inhibition [7] 1.82%

COc1cc(N)ccc1Cc1ccc(N)cc1OC
inactive: growth inhibition [1] -5.34% | growth inhibition [2] -2.19% | viability increase [3] -4.54% | viability [4] 85.9% | viability [5] 90.8% | inhibition [6] -0.06% | RAM network inhibition [7] 6.85%

CC(=O)c1ccc(OCC(O)CN2CCN(c3ccccn3)CC2)cc1 (stereo not given)
inactive: growth inhibition [1] 2.13% | growth inhibition [2] 4.88% | viability increase [3] 0.37% | viability [4] 102% | viability [5] 103% | inhibition [6] 1.18% | RAM network inhibition [7] 2.51%

CC(=O)c1cccc(NC(=O)C2CCCN(S(=O)(=O)c3cccc4cccnc34)C2)c1 (stereo not given)
inactive: growth inhibition [1] -10.5% | growth inhibition [2] -5.17% | viability increase [3] -2.34% | viability [4] 83.5% | viability [5] 73.7% | inhibition [6] 2.18% | RAM network inhibition [7] 4.5%

COc1ccc(O)c(-c2[nH]ncc2C(=O)c2ccccc2)c1
inactive: growth inhibition [1] -14.7% | growth inhibition [2] -2.28% | viability increase [3] -2.45% | viability [4] 101% | viability [5] 94.8% | inhibition [6] 1.27% | RAM network inhibition [7] 4.35%

CC1(C)C(=O)OC(c2cc(Br)ccc2O)C(C)(C)C1=O (stereo not given)
inactive: growth inhibition [1] -8.82% | growth inhibition [2] -1.84% | viability increase [3] -2.35% | viability [4] 90.2% | viability [5] 82.1% | inhibition [6] -0.355% | RAM network inhibition [7] 4.3%

CCOC(=O)Cc1csc(NC(=O)COc2ccc(OC)cc2)n1
inactive: growth inhibition [1] -22.4% | growth inhibition [2] -8.99% | viability increase [3] -2.2% | viability [4] 97.2% | viability [5] 92.2% | inhibition [6] 1.89% | RAM network inhibition [7] 0.64%

CCCN1CCN(CCCNC(=O)c2cc3c(=O)n(C)c4ccccc4c3n2C)CC1
inactive: growth inhibition [1] -5.02% | growth inhibition [2] 0.66% | viability increase [3] -7.07% | viability [4] 64.1% | viability [5] 65.3% | inhibition [6] 0.68% | RAM network inhibition [7] 1.89%

COc1cc(OC)cc(OCC(O)Cn2cnc3cc(C)c(C)cc32)c1 (stereo not given)
inactive: growth inhibition [1] -4.53% | growth inhibition [2] -8.79% | viability increase [3] -5.24% | viability [4] 80.2% | viability [5] 80.3% | inhibition [6] 1.33% | RAM network inhibition [7] -0.82%

O=C1CC(c2ccco2)Sc2nc3ccccc3n21 (stereo not given)
inactive: growth inhibition [1] -10.5% | growth inhibition [2] 13.4% | viability increase [3] -3.98% | viability [4] 67.2% | viability [5] 80.3% | inhibition [6] 0.365% | RAM network inhibition [7] 1.62%

O=C(Nc1ccc2c(c1)OCO2)C(c1ccccc1)N1CCCCC1 (stereo not given)
inactive: growth inhibition [1] -3.12% | growth inhibition [2] 0.37% | viability increase [3] -1.69% | viability [4] 80.6% | viability [5] 93.2% | inhibition [6] 1.16% | RAM network inhibition [7] 2.51%

O=C(c1ccccc1)c1ccc(N2CCCC2)cc1
inactive: growth inhibition [1] -1.86% | growth inhibition [2] 7.65% | viability increase [3] -2.59% | viability [4] 93% | viability [5] 96.4% | inhibition [6] 1.23% | RAM network inhibition [7] 1.03%

CCC1CC(C)(C(=O)Nc2ccc(S(N)(=O)=O)cc2)OC1=O (stereo not given)
inactive: growth inhibition [1] -2.94% | growth inhibition [2] 3.6% | viability increase [3] 1.12% | viability [4] 102% | viability [5] 98.1% | inhibition [6] 1.36% | RAM network inhibition [7] 3.69%

COC(=O)C1=CN(CC2CCCO2)C=C(C(=O)OC)C1c1ccsc1 (stereo not given)
inactive: growth inhibition [1] -22.4% | growth inhibition [2] -3.27% | viability increase [3] -4.97% | viability [4] 92.1% | viability [5] 97.5% | inhibition [6] 0.125% | RAM network inhibition [7] 4.53%

CC1(C)CC2CC(C)(CN2C(=O)C23CCC(C)(C(=O)O2)C3(C)C)C1 (stereo not given)
inactive: growth inhibition [1] -6.75% | growth inhibition [2] -1.53% | viability increase [3] -1.13% | viability [4] 92.5% | viability [5] 91.1% | inhibition [6] 2.16% | RAM network inhibition [7] 4%

CCNC(=O)Cc1ccc(NS(=O)(=O)c2ccc(F)cc2)cc1
inactive: growth inhibition [1] -7.1% | growth inhibition [2] 13.8% | viability increase [3] -2.21% | viability [4] 100% | viability [5] 94.6% | inhibition [6] 0.34% | RAM network inhibition [7] 2.36%

Cc1cc(C)cc(Nc2cc(C)nc3nc(C)nn23)c1
inactive: growth inhibition [1] -3.56% | growth inhibition [2] 11.6% | viability increase [3] -2.41% | viability [4] 95.9% | viability [5] 90.8% | inhibition [6] 1.87% | RAM network inhibition [7] -0.26%

CCCCn1nc(NC(=O)c2cccs2)c2cc3ccccc3nc21
inactive: growth inhibition [1] -22.7% | growth inhibition [2] -8.93% | viability increase [3] 1.45% | viability [4] 54.6% | viability [5] 48.3% | inhibition [6] 0.55% | RAM network inhibition [7] 4.61%

CN(Cc1ccccc1)S(=O)(=O)c1ccc2[nH]c(=O)oc2c1
inactive: growth inhibition [1] -17.3% | growth inhibition [2] -30.6% | viability increase [3] -0.12% | viability [4] 109% | viability [5] 96% | inhibition [6] 0.425% | RAM network inhibition [7] 5.4%

COCc1cc(=O)n2c(-c3ccc(C)cc3)n[nH]c2n1
inactive: growth inhibition [1] -9.25% | growth inhibition [2] 6.96% | viability increase [3] -0.72% | viability [4] 95.8% | viability [5] 92.1% | inhibition [6] 2.2% | RAM network inhibition [7] 1.28%

COc1ccc2cc(CCNC(=O)c3c(-c4ccccc4Cl)noc3C)c(=O)[nH]c2c1
inactive: growth inhibition [1] -14.1% | growth inhibition [2] -21.1% | viability increase [3] -3.23% | viability [4] 103% | viability [5] 92.7% | inhibition [6] 1.02% | RAM network inhibition [7] 4.72%

Cc1ccoc1C(=O)NCc1occc1C(=O)O
inactive: growth inhibition [1] -12.6% | growth inhibition [2] -16.8% | viability increase [3] -3.44% | viability [4] 96.2% | viability [5] 93.1% | inhibition [6] -0.575% | RAM network inhibition [7] 1.58%

O=C(CC1Oc2ccccc2NC1=O)NCc1ccccc1 (stereo not given)
inactive: growth inhibition [1] 0.945% | growth inhibition [2] -4.32% | viability increase [3] -0.93% | viability [4] 105% | viability [5] 100% | inhibition [6] 3.42% | RAM network inhibition [7] 4.73%

CCOc1ccccc1N1C(=O)CC(Nc2ccc(N3CCOCC3)cc2)C1=O (stereo not given)
inactive: growth inhibition [1] -0.205% | growth inhibition [2] 7.53% | viability increase [3] -2.65% | viability [4] 101% | viability [5] 101% | inhibition [6] 1.6% | RAM network inhibition [7] 5.11%

C=CCn1c(SCc2ccc(F)cc2)nc2c1c(=O)[nH]c(=O)n2C
inactive: growth inhibition [1] -8.99% | growth inhibition [2] -8.69% | viability increase [3] -2.64% | viability [4] 96.9% | viability [5] 89% | inhibition [6] 0.25% | RAM network inhibition [7] 2.71%

Cc1cc(-c2ccco2)n(CC(=O)NCc2ccco2)n1
inactive: growth inhibition [1] -3.72% | growth inhibition [2] -9.28% | viability increase [3] -2.82% | viability [4] 100% | viability [5] 100% | inhibition [6] 0.355% | RAM network inhibition [7] 2.47%

Cc1ccccc1-c1nc(CS(=O)CC(=O)NCc2ccccc2)c(C)o1 (stereo not given)
inactive: growth inhibition [1] 0.295% | growth inhibition [2] 7.02% | viability increase [3] 1.37% | viability [4] 101% | viability [5] 101% | inhibition [6] 0.655% | RAM network inhibition [7] 4%

COc1cc(C2C(C(=O)OC(C)C)=C(C)Nc3ncnn32)cc(OC)c1OC (stereo not given)
inactive: growth inhibition [1] -8.66% | growth inhibition [2] -10.4% | viability increase [3] -3.15% | viability [4] 100% | viability [5] 96.8% | inhibition [6] 1.19% | RAM network inhibition [7] 1.44%

COc1ccc(NC(=O)Nc2ccc3c(c2)N(C)C(=O)CS3)cc1OC
inactive: growth inhibition [1] -18.9% | growth inhibition [2] -18.2% | viability increase [3] -4.94% | viability [4] 88% | viability [5] 75.9% | inhibition [6] 2.05% | RAM network inhibition [7] 5.75%

COc1ccc(OC)c(S(=O)(=O)n2nc(-c3ccccc3)cc2N)c1
inactive: growth inhibition [1] -6.75% | growth inhibition [2] -2.54% | viability increase [3] -2.02% | viability [4] 104% | viability [5] 103% | inhibition [6] 0.795% | RAM network inhibition [7] 1.93%

O=S(=O)(c1ccc(Cl)c(Cl)c1)N1CCc2nc3ccccc3n2CC1
inactive: growth inhibition [1] -5.17% | growth inhibition [2] 4.47% | viability increase [3] -1.28% | viability [4] 98.9% | viability [5] 102% | inhibition [6] 1.75% | RAM network inhibition [7] 6.73%

Cn1c(C(=O)N2CCN(C3CCCCC3)CC2)cc2c(=O)n(C)c3ccccc3c21
inactive: growth inhibition [1] -0.185% | growth inhibition [2] 4.76% | viability increase [3] -1.32% | viability [4] 105% | viability [5] 101% | inhibition [6] 1.2% | RAM network inhibition [7] 0.21%

CCOC(=O)N1CCC(Nc2c(OCC)c(=O)c2=O)CC1
inactive: growth inhibition [1] -10.2% | growth inhibition [2] 10.1% | viability increase [3] -0.57% | viability [4] 102% | viability [5] 96.4% | inhibition [6] 1.31% | RAM network inhibition [7] 5.22%
